Laboratory results taken from ChEMBL document CHEMBL4673223, “Synthesis, Biological, and Structural Explorations of New Zwitterionic Derivatives of 14- O-Methyloxymorphone, as Potent μ/δ Opioid Agonists and Peripherally Selective Antinociceptives” (J Med Chem, 2019).
Activity calls are given as the source filed them. No cut-off for these calls is given here.

Assays:
[1] = molecular target: Delta-type opioid receptor (Homo sapiens) (UniProt P41143); assay: Displacement of [3H]diprenorphine from human DOR expressed in CHO cell membranes incubated for 60 mins liquid scintillation counting assay; settings: Cell membrane, filed as agonist
Method in brief: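 Membranes from CHO cells expressing human DOR (15–20 μg) in 50 mM Tris-HCl, pH 7.4, were incubated with 0.2 nM [3H]diprenorphine and varied test concentrations for 60 min at 25 °C. Nonspecific binding was set with 1–10 μM unlabeled diprenorphine. Samples were GF/C filtered and scintillation counted.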

Rattus norvegicus = species on record: Rattus norvegicus; assay: Selectivity index, ratio of Ki for displacement of [3H][Ile5,6]deltorphin II from delta opioid receptor in rat brain membranes to Ki for displacement of [3H]DAMGO from mu opioid receptor in rat brain membranes; format: cell membranes
Method in brief: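 Rat brain membranes (cerebella removed; 0.3–0.5 mg protein) in 50 mM Tris-HCl, pH 7.4, were incubated 45 min at 35 °C with 1 nM [3H]DAMGO (MOR) or 0.5 nM [3H][Ile5,6]deltorphin II (DOR) plus varied test concentrations. Nonspecific binding was set with 10 μM naloxone. Samples were GF/C filtered, washed and scintillation counted. Ki was obtained by Cheng–Prusoff; duplicates, 3–4 experiments.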

[2] = Selectivity index, ratio of Ki for displacement of [3H]U69,593 from kappa opioid receptor in guinea-pig brain membranes to Ki for displacement of [3H]DAMGO from mu opioid receptor in rat brain membranes; format: cell membranes
Method in brief: (§1)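 Guinea-pig brain membranes (0.3–0.5 mg protein) in 50 mM Tris-HCl, pH 7.4, were incubated with 1 nM [3H]U69,593 for 30 min at 30 °C, with 10 μM naloxone defining nonspecific binding. MOR was measured on rat brain membranes with 1 nM [3H]DAMGO for 45 min at 35 °C. Samples were filtered and scintillation counted, and Ki was obtained by Cheng–Prusoff; duplicates, 3–4 experiments.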

[3] = molecular target: Mu-type opioid receptor (Homo sapiens) (UniProt P35372); assay: Agonist activity at human MOR expressed in CHO cell membranes incubated for 60 mins scintillation counting assay relative to DAMGO; settings: Cell membrane
Method in brief: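 CHO-hMOR or CHO-hKOR membranes (5–10 μg) were incubated 60 min at 25 °C in HEPES/MgCl2/NaCl buffer, pH 7.4, with 0.05 nM [35S]GTPγS, 10 μM GDP and varied test concentrations. Nonspecific binding was set with 10 μM GTPγS. Samples were filtered and scintillation counted. % stimulation was taken from concentration–response curves relative to the full agonist (DAMGO for MOR, U69,593 for KOR). Duplicates, 3–4 experiments.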

[4] = molecular target: Kappa-type opioid receptor (Cavia porcellus, UniProt P41144); assay: Displacement of [3H]U69,593 from kappa opioid receptor in guinea-pig brain membranes incubated for 30 mins by liquid scintillation counting method; format: cell membranes, Membrane; method in brief: as §1
Mus musculus [5] = assay: Antinociceptive activity in sc dosed CD1 mouse assessed as inhibition of the writhing response after 30 mins post dose by acetic acid-induced writhing assay; format: functional; settings: 0.5 h
Mus musculus [6] = assay: Antinociceptive activity in CD1 mouse assessed as inhibition of the writhing response at 50 ug/kg, sc and co-administered with 1 mg/kg naloxone methiodide and measured after 30 mins post dose by acetic acid-induced writhing assay; format: functional, organism-based; settings: dose 50.0 µg/kg
Method in brief: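 Male CD1 mice (30–35 g) received the agonist sc in saline (10 μL/g) together with sc naloxone methiodide 1 mg/kg. At 25 min, 0.6% acetic acid was given ip, and writhes were counted over a 10 min observation period (30 min post-dose). Results were expressed as mean writhes versus saline control and agonist-alone groups; n = 6–7 mice per group; ANOVA with Tukey post hoc.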

Delta-type opioid receptor (Homo sapiens), sequence (P41143 whole entry): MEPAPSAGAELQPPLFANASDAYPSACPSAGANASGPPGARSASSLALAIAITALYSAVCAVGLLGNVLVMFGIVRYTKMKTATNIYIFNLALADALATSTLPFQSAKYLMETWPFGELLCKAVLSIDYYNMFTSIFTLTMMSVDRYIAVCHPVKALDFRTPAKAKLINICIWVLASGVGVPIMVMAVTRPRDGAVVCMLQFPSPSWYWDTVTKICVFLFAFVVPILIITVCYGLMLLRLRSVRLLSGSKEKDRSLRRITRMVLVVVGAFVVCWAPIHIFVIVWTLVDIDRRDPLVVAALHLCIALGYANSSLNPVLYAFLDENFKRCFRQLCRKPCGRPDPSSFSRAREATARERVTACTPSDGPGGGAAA
Mu-type opioid receptor (Homo sapiens), sequence (P35372 whole entry): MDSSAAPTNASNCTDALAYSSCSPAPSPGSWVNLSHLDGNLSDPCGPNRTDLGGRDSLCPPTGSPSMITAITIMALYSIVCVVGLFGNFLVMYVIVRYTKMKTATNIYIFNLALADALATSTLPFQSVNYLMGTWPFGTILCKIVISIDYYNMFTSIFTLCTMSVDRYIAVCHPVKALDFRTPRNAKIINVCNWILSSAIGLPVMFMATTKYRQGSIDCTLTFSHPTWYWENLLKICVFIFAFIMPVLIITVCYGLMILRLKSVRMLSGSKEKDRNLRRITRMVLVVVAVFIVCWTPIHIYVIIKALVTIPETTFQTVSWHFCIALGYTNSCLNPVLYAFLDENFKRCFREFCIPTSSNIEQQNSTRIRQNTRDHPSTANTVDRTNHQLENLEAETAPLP
Kappa-type opioid receptor, sequence (P41144 whole entry): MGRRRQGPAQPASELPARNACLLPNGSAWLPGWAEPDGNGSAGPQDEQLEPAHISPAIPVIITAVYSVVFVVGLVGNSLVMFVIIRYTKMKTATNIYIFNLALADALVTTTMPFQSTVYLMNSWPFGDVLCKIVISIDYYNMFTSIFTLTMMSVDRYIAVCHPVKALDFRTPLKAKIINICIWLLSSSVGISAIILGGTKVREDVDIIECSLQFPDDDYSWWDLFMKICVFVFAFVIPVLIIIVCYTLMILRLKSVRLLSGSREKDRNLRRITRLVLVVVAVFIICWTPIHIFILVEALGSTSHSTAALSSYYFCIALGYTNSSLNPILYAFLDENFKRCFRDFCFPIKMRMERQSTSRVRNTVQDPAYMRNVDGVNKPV

SMILES	Activity [1]	Ratio Ki (Rattus norvegicus)	Ratio Ki [2]	Activity ([3]; filed as partial agonist)	Activity ([3]; filed as agonist)	Ki [4]	ED50 (Mus musculus [5])	Activity (Mus musculus [6])
CO[C@@]12CC[C@@H](N[C@H](C)C(=O)O)[C@@H]3Oc4c(O)ccc5c4[C@@]31CCN(C)[C@@H]2C5	Active	–	–	–	–	–	–	–
CO[C@@]12CC[C@@H](N[C@@H](CCC(N)=O)C(=O)O)[C@@H]3Oc4c(O)ccc5c4[C@@]31CCN(C)[C@@H]2C5	Active	2	117	–	–	–	–	–
CN1CC[C@]23c4c5ccc(O)c4O[C@H]2[C@@H](NCC(=O)O)CC[C@@]3(OCCCc2ccccc2)[C@H]1C5	Active	–	–	–	–	–	–	–
CO[C@@]12CC[C@H](N[C@H](C(=O)N[C@@H](Cc3ccc(O)cc3)C(=O)O)C(C)C)[C@@H]3Oc4c(O)ccc5c4[C@@]31CCN(C)[C@@H]2C5	Active	1.5	84	84%	–	–	–	–
CO[C@@]12CCC(=O)[C@@H]3Oc4c(O)ccc5c4[C@@]31CCN(C)[C@@H]2C5	Active	–	–	–	–	–	–	–
CO[C@@]12CC[C@@H](NCCC(=O)O)[C@@H]3Oc4c(O)ccc5c4[C@@]31CCN(C)[C@@H]2C5	Active	13	69	–	78%	–	–	–
CO[C@@]12CC[C@H](N[C@@H](C)C(=O)O)[C@@H]3Oc4c(O)ccc5c4[C@@]31CCN(C)[C@@H]2C5	Active	–	–	–	–	142 nM	0.016 mg/kg	–
CO[C@@]12CC[C@H](N[C@@H](CCCCN)C(=O)O)[C@@H]3Oc4c(O)ccc5c4[C@@]31CCN(C)[C@@H]2C5	Active	6.7	66	–	–	–	–	–
CO[C@@]12CC[C@@H](N[C@H](C(=O)N[C@@H](Cc3ccc(O)cc3)C(=O)O)C(C)C)[C@@H]3Oc4c(O)ccc5c4[C@@]31CCN(C)[C@@H]2C5	Active	3.1	–	73%	–	–	–	–
CN1CC[C@]23c4c5ccc(O)c4O[C@H]2[C@H](NCC(=O)O)CC[C@@]3(OCCCc2ccccc2)[C@H]1C5	Active	–	–	–	–	–	–	–
CO[C@@]12CC[C@H](NCC(=O)O)[C@@H]3Oc4c(O)ccc5c4[C@@]31CCN(C)[C@@H]2C5	Active	–	–	–	–	–	–	–
CO[C@@]12CC[C@@H](N[C@@H](Cc3ccc(O)cc3)C(=O)O)[C@@H]3Oc4c(O)ccc5c4[C@@]31CCN(C)[C@@H]2C5	Active	1.2	58	–	–	–	–	–
CC[C@H](N[C@H]1CC[C@@]2(OC)[C@H]3Cc4ccc(O)c5c4[C@@]2(CCN3C)[C@H]1O5)C(=O)O	Active	–	189	–	–	–	0.0175 mg/kg	–
CC[C@H](N[C@@H]1CC[C@@]2(OC)[C@H]3Cc4ccc(O)c5c4[C@@]2(CCN3C)[C@H]1O5)C(=O)O	Active	0.7	110	–	83%	–	–	inactive
CN1CC[C@]23c4c5ccc(O)c4O[C@H]2[C@@H](O)C=C[C@H]3[C@H]1C5 [MORPHINE]	–	–	–	–	–	–	0.437 mg/kg	–
CO[C@@]12CC[C@H](N[C@@H](CO)C(=O)O)[C@@H]3Oc4c(O)ccc5c4[C@@]31CCN(C)[C@@H]2C5	Active	2.4	89	–	–	–	–	–
CO[C@@]12CC[C@@H](N[C@@H](CO)C(=O)O)[C@@H]3Oc4c(O)ccc5c4[C@@]31CCN(C)[C@@H]2C5	Active	2.5	71	–	–	–	–	–
CO[C@@]12CC[C@@H](N[C@H](Cc3ccccc3)C(=O)O)[C@@H]3Oc4c(O)ccc5c4[C@@]31CCN(C)[C@@H]2C5	Active	0.9	109	–	78%	–	–	–
CO[C@@]12CC[C@H](N[C@@H](Cc3ccc(O)cc3)C(=O)O)[C@@H]3Oc4c(O)ccc5c4[C@@]31CCN(C)[C@@H]2C5	Active	2.6	48	–	–	–	0.0146 mg/kg	–
CO[C@@]12CC[C@@H](N[C@H](C(=O)O)C3CCCCC3)[C@@H]3Oc4c(O)ccc5c4[C@@]31CCN(C)[C@@H]2C5	Active	0.8	71	–	–	–	–	inactive

SMILES	Activity [1]	Ratio Ki (Rattus norvegicus)	Ratio Ki [2]	Activity ([3]; filed as partial agonist)	Activity ([3]; filed as agonist)	Ki [4]	ED50 (Mus musculus [5])	Activity (Mus musculus [6])
CO[C@@]12CC[C@H](N[C@@H](CC(=O)O)C(=O)O)[C@@H]3Oc4c(O)ccc5c4[C@@]31CCN(C)[C@@H]2C5	Active	11	37	–	–	–	–	–
CO[C@@]12CC[C@@H](N[C@@H](C(=O)O)C(C)C)[C@@H]3Oc4c(O)ccc5c4[C@@]31CCN(C)[C@@H]2C5	Active	1.6	156	–	–	–	0.014 mg/kg	–
CO[C@@]12CC[C@@H](N[C@@H](CCC(=O)O)C(=O)O)[C@@H]3Oc4c(O)ccc5c4[C@@]31CCN(C)[C@@H]2C5	Active	0.7	108	–	–	–	–	–
CO[C@@]12CC[C@@H](N[C@@H](CC(=O)O)C(=O)O)[C@@H]3Oc4c(O)ccc5c4[C@@]31CCN(C)[C@@H]2C5	Active	6.6	103	–	74%	–	–	–
CO[C@@]12CCC(N[C@@H](CCC(=O)O)C(=O)O)[C@@H]3Oc4c(O)ccc5c4[C@@]31CCN(C)[C@@H]2C5 (single isomer, unassigned)	Active	6.2	60	–	–	–	–	–
CO[C@@]12CC[C@@H](NCCCC(=O)O)[C@@H]3Oc4c(O)ccc5c4[C@@]31CCN(C)[C@@H]2C5	Active	4.7	–	–	–	–	–	–
CO[C@@]12CC[C@H](N[C@@H](CCC(N)=O)C(=O)O)[C@@H]3Oc4c(O)ccc5c4[C@@]31CCN(C)[C@@H]2C5	Active	1.6	108	–	–	–	–	–
CO[C@@]12CC[C@H](N[C@@H](Cc3c[nH]c4ccccc34)C(=O)O)[C@@H]3Oc4c(O)ccc5c4[C@@]31CCN(C)[C@@H]2C5	Active	2.8	70	–	–	–	–	–
CO[C@@]12CC[C@H](NCCCC(=O)O)[C@@H]3Oc4c(O)ccc5c4[C@@]31CCN(C)[C@@H]2C5	Active	16	59	–	–	–	–	–
CO[C@@]12CC[C@@H](N[C@@H](CC(N)=O)C(=O)O)[C@@H]3Oc4c(O)ccc5c4[C@@]31CCN(C)[C@@H]2C5	Active	1.8	82	–	–	–	–	–
CO[C@@]12CC[C@H](N[C@@H](C(=O)O)C(C)C)[C@@H]3Oc4c(O)ccc5c4[C@@]31CCN(C)[C@@H]2C5	Active	1.1	119	–	–	–	–	–
CO[C@@]12CC[C@H](N[C@@H](CC(N)=O)C(=O)O)[C@@H]3Oc4c(O)ccc5c4[C@@]31CCN(C)[C@@H]2C5	Active	2.9	63	–	–	–	0.0152 mg/kg	–
CO[C@@]12CC[C@H](N[C@H](Cc3ccccc3)C(=O)O)[C@@H]3Oc4c(O)ccc5c4[C@@]31CCN(C)[C@@H]2C5	Active	6	125	–	–	–	0.0181 mg/kg	–
CO[C@@]12CC[C@@H](N[C@H](C(=O)O)C(C)C)[C@@H]3Oc4c(O)ccc5c4[C@@]31CCN(C)[C@@H]2C5	Active	1.2	100	–	84%	–	–	–
CO[C@@]12CC[C@H](N[C@H](C)C(=O)O)[C@@H]3Oc4c(O)ccc5c4[C@@]31CCN(C)[C@@H]2C5	Active	–	–	–	–	–	–	–
CO[C@@]12CC[C@H](N[C@H](C(=O)O)C(C)C)[C@@H]3Oc4c(O)ccc5c4[C@@]31CCN(C)[C@@H]2C5	Active	1.2	103	–	–	–	–	–
CO[C@@]12CC[C@H](N[C@H](C(=O)O)C3CCCCC3)[C@@H]3Oc4c(O)ccc5c4[C@@]31CCN(C)[C@@H]2C5	Active	12	144	–	–	–	–	–
CO[C@@]12CC[C@H](NCCC(=O)O)[C@@H]3Oc4c(O)ccc5c4[C@@]31CCN(C)[C@@H]2C5	Active	46	140	–	–	–	–	–
CO[C@@]12CC[C@@H](N[C@@H](CCCCN)C(=O)O)[C@@H]3Oc4c(O)ccc5c4[C@@]31CCN(C)[C@@H]2C5	Active	6.3	64	–	–	–	–	inactive
